For one data set, the target named is T1, Histone deacetylase 11 (Homo sapiens, UniProt Q96DB2).
T1 sequence (Q96DB2 whole entry): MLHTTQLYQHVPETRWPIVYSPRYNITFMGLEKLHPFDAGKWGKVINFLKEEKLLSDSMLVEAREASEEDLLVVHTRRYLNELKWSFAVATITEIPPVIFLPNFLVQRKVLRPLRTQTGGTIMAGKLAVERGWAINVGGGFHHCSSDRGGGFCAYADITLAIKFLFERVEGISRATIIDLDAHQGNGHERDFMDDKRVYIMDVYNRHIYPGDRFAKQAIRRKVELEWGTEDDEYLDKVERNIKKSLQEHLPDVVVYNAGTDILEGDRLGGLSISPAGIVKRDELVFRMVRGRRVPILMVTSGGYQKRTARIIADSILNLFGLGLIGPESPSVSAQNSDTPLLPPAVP
Nature of the data set: Inhibition of HDAC11 (unknown origin) incubated for 3 hrs in presence of BSA and DTT by fluorescence assay. The essentials: (§1)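 Purified HDAC isoforms were tested up to a maximum of 1 μM. IC50 values are averages of duplicate experiments. Disulfide compounds were pretreated with DTT to reduce the disulfide bond.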

The next data set deals with Histone deacetylase 2 (Homo sapiens, UniProt Q92769). As to the kind of experiment: Inhibition of HDAC2 (unknown origin) incubated for 30 mins in presence of BSA and DTT by fluorescence assay.
The next data set deals with Histone deacetylase 1 (Homo sapiens, UniProt Q13547). As to the kind of experiment: Inhibition of HDAC1 (unknown origin) incubated for 30 mins in presence of BSA and DTT by fluorescence assay.
A further data set has as its target T2, Histone deacetylase 7 (Homo sapiens, UniProt Q8WUI4).
T2 sequence (Q8WUI4 whole entry): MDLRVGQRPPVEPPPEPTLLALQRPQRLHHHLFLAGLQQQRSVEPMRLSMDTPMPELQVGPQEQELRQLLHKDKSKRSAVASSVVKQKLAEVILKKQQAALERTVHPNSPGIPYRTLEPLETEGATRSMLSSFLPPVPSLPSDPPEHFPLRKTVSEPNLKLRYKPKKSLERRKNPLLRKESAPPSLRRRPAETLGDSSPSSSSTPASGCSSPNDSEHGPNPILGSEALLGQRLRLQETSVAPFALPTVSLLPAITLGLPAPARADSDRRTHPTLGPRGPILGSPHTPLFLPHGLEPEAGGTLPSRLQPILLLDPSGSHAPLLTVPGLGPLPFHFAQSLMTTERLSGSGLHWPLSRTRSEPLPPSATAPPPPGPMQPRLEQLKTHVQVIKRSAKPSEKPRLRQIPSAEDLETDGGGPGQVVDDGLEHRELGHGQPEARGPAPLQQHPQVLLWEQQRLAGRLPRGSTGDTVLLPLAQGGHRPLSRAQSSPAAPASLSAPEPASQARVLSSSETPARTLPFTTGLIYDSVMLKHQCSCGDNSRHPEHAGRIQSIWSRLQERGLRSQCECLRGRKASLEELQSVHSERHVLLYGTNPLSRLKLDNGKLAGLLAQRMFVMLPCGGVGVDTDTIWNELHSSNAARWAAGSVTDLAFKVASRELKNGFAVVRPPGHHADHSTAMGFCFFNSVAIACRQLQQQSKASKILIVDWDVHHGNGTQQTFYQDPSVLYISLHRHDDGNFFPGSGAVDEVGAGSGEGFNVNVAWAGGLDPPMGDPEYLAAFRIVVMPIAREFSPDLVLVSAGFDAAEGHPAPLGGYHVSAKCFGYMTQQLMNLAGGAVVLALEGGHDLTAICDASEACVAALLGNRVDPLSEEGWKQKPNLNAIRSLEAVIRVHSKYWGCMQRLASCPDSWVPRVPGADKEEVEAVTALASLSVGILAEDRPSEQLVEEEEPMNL
As to the kind of experiment: Inhibition of HDAC7 (unknown origin) incubated for 30 mins in presence of BSA and DTT by fluorescence assay. The essentials: as §1

In data set [1] the target is T3, Histone deacetylase 7 (Homo sapiens) (UniProt Q8WUI4).
T3 sequence (whole entry): T2 sequence (Q8WUI4 whole entry)
As to the kind of experiment: Inhibition of HDAC7 (unknown origin) at 1 uM incubated for 30 mins in presence of BSA and DTT by fluorescence assay. The essentials:
as §1

A further data set addresses Histone deacetylase 3 (Homo sapiens, UniProt O15379). As to the kind of experiment: Inhibition of HDAC3 (unknown origin) incubated for 30 mins in presence of BSA and DTT by fluorescence assay. The essentials: as §1
In another data set the target is Histone deacetylase 5 (Homo sapiens, UniProt Q9UQL6). As to the kind of experiment: Inhibition of HDAC5 (unknown origin) incubated for 30 mins in presence of BSA and DTT by fluorescence assay. The essentials: as §1
A further data set has as its target Histone deacetylase 4 (Homo sapiens, UniProt P56524). Nature of the data set: Inhibition of HDAC4 (unknown origin) incubated for 30 mins in presence of BSA and DTT by fluorescence assay. The essentials:
as §1

Data set [2] is described as follows: Drug metabolism in tumor of human HCT116 cells xenografted nu/nu mouse assessed as time for maximum largazole thiol level at 10 mg/kg, ip by HPLC-MS method. The conditions noted are these: in vivo. Also noted: dose 10 mg/kg, route intraperitoneal. The class given is ADME, organism-based, Neoplasm, HCT-116.
Data set [3] has as its system HCT-116. Nature of the data set: In vivo inhibition of HDAC in tumor of human HCT116 cells xenografted nu/nu mouse assessed as increase in histone hyperacetylation at 50 mg/kg, ip after 12 hrs by immunoblotting method. The class given is functional, organism-based. Also noted: dose 50 mg/kg. The essentials: (§2)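 Mice bearing HCT116 xenografts were dosed intraperitoneally at 10 or 50 mg/kg, or orally at 50 mg/kg. Tumors were excised at 4, 12 and 24 h. Histone hyperacetylation in the tumors was assessed by immunoblot, n = 2.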

The next data set concerns Serum. Nature of the data set: Drug metabolism in mouse serum assessed as largazole thiol formation after 0.25 to 1440 mins by HPLC-MS method. The class given is ADME, cell-free.
The subject of data set [4] is HCT-116. Nature of the data set: In vivo inhibition of HDAC in tumor of human HCT116 cells xenografted nu/nu mouse assessed as increase in histone hyperacetylation at 10 mg/kg, ip after 4 to 12 hrs by immunoblotting method. The data set is classed as functional, organism-based. Also noted: dose 10 mg/kg. The essentials:
as §2

A short description of data set [5]: Drug metabolism in tumor of human HCT116 cells xenografted nu/nu mouse assessed as time for maximum largazole thiol level at 50 mg/kg, ip by HPLC-MS method. The data set is classed as ADME, organism-based, Neoplasm, HCT-116. Also noted: dose 50 mg/kg, route intraperitoneal. The conditions noted are these: in vivo.
Data set [6] deals with HCT-116. Nature of the data set: In vivo inhibition of HDAC in tumor of human HCT116 cells xenografted nu/nu mouse assessed as increase in histone hyperacetylation at 50 mg/kg, ip after 4 to 24 hrs by immunoblotting method. The arrangement: dose 50 mg/kg. The data set is classed as functional, organism-based. The essentials: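 HCT116 xenograft mice were dosed intraperitoneally at 10 or 50 mg/kg. Tumors were excised after 4, 12 and 24 h, n = 2. Histone hyperacetylation in tumor tissue was assessed by immunoblotting.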

The test system of data set [7] is HCT-116. As to the kind of experiment: In vivo inhibition of HDAC in tumor of human HCT116 cells xenografted nu/nu mouse assessed as increase in histone hyperacetylation at 50 mg/kg, po after 4 to 12 hrs by immunoblotting method. The class given is functional, organism-based. Also noted: dose 50 mg/kg. The essentials: as §2
Data set [8] can be described thus: Drug metabolism in tumor of human HCT116 cells xenografted nu/nu mouse assessed largazole thiol formation at 50 mg/kg, po by HPLC-MS method. To be noted: in vivo.
Data set [9] in a line: Drug metabolism in human HCT116 cells protein lysate solution assessed as largazole thiol formation at 25 ug/mL after 1 hr by HPLC-MS method. The class given is ADME, cell-based. To be noted: hct-116, 1 h.

Calls of active or inactive are those of the source. The calls are words filed in the database; no cut-off is given here.

Sequence of Histone deacetylase 1 (Q13547 whole entry): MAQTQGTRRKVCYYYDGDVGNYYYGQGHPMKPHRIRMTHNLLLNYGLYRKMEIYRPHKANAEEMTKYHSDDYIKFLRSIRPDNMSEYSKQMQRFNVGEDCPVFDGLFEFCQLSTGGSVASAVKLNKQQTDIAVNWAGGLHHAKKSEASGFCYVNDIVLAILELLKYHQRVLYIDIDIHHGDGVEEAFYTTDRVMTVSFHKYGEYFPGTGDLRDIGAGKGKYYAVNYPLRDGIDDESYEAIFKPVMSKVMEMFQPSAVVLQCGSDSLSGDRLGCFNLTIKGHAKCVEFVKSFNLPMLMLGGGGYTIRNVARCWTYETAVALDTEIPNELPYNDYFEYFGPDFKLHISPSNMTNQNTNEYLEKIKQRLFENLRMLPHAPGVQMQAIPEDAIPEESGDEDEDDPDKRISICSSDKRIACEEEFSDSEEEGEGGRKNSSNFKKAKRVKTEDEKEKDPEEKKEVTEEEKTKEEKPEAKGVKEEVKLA
Sequence of Histone deacetylase 3 (O15379 whole entry): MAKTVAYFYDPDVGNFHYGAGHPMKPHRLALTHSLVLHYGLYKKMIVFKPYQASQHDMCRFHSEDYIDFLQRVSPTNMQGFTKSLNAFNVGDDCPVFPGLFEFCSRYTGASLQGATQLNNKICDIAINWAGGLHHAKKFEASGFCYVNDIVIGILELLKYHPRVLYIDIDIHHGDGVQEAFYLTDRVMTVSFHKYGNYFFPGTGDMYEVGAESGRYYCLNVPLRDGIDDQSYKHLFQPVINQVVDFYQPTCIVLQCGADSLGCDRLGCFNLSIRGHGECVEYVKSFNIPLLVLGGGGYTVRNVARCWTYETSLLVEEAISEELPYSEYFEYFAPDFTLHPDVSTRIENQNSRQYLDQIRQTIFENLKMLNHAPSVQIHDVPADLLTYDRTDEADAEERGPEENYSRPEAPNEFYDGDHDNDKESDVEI
Sequence of Histone deacetylase 4 (P56524 whole entry): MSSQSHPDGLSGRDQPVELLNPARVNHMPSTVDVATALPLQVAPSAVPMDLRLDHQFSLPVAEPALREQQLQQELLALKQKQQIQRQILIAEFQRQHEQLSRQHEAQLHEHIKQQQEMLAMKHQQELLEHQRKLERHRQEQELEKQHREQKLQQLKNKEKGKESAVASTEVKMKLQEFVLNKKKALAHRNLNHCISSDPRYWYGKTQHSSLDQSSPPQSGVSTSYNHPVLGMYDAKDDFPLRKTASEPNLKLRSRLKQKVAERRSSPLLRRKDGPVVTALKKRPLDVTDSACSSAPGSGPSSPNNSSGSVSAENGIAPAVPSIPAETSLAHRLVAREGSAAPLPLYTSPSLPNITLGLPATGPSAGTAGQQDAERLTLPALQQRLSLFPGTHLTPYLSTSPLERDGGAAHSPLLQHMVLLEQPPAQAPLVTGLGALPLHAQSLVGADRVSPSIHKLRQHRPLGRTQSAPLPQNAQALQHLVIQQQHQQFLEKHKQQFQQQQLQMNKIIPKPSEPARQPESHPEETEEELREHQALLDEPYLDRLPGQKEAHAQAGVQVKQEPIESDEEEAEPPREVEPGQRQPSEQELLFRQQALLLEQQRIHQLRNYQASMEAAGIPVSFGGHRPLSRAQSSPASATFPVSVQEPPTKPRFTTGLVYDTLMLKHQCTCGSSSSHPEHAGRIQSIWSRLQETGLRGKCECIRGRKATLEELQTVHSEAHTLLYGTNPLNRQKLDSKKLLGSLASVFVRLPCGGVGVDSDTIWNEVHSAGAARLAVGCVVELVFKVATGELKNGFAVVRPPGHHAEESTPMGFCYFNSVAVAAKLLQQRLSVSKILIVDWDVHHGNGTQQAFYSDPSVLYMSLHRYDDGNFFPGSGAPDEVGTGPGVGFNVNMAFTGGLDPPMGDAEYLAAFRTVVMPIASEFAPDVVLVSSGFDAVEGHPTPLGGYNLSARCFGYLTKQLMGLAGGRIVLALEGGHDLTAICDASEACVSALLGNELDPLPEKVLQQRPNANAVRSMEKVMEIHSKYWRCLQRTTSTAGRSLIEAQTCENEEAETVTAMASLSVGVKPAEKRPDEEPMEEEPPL
Sequence of Histone deacetylase 5 (Q9UQL6 whole entry): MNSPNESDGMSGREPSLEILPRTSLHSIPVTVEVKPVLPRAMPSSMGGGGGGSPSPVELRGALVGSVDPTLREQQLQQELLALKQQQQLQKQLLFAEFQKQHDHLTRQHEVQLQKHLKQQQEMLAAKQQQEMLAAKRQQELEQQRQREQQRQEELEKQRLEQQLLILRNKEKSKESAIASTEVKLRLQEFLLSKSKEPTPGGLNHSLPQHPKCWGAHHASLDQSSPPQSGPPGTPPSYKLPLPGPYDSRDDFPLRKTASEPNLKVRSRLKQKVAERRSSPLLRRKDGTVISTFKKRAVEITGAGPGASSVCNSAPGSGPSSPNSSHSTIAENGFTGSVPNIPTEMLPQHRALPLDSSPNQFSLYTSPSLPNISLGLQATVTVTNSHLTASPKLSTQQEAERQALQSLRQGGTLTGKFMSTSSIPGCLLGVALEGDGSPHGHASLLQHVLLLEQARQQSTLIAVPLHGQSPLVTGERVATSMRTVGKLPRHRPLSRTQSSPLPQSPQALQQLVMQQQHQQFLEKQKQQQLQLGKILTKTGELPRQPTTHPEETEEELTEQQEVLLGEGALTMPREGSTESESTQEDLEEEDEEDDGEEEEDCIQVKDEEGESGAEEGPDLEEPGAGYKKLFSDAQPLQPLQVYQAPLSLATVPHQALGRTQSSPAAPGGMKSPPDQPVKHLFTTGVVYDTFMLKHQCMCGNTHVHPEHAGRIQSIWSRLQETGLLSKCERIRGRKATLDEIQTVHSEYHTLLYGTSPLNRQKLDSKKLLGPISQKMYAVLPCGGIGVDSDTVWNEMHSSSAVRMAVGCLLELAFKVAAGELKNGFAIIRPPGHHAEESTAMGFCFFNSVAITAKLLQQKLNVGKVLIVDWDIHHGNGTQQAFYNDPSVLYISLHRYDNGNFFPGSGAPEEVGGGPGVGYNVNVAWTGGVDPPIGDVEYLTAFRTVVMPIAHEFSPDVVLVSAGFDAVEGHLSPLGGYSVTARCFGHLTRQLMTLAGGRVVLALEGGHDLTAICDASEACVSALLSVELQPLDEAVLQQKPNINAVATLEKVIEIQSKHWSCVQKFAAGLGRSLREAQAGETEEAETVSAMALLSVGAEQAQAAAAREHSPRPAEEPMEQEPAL
Sequence of Histone deacetylase 2 (Q92769 whole entry): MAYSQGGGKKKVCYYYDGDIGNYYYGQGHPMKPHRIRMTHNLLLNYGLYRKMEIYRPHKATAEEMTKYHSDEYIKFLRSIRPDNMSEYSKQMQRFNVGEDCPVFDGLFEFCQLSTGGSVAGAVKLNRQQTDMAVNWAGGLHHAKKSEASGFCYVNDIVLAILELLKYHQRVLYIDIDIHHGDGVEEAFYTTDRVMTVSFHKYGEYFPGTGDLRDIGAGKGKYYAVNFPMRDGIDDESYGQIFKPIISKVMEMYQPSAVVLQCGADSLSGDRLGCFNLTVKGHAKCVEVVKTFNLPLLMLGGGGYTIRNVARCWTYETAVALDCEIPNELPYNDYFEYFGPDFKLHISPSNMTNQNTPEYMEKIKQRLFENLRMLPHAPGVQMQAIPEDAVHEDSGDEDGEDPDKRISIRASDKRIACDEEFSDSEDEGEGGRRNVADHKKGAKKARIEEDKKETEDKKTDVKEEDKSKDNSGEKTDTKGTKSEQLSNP

For the molecule `CC(C)[C@@H]1NC(=O)[C@]2(C)CSC(=N2)c2csc(n2)CNC(=O)C[C@@H](/C=C/CCSSC[C@H](NC(=O)OC(C)(C)C)C(=O)OC(C)(C)C)OC1=O`, the concentration for half-maximal inhibition (IC50) at Histone deacetylase 11 was 0.2 nM; on Histone deacetylase 2 it was 0.9 nM; on Histone deacetylase 1, 0.4 nM; on Histone deacetylase 7, “Not Active”; on Histone deacetylase 3, 0.6 nM; on Histone deacetylase 5, “Not Active”. The IC50 entry at Histone deacetylase 4 was “Not Active”. In addition, the inhibition in [1] was < 20%.
Take `CC(C)[C@@H]1NC(=O)[C@]2(C)CSC(=N2)c2csc(n2)CNC(=O)C[C@@H](/C=C/CCSSCC/C=C/[C@@H]2CC(=O)NCc3nc(cs3)C3=N[C@@](C)(CS3)C(=O)N[C@@H](C(C)C)C(=O)O2)OC1=O`: the time of peak concentration (Tmax) in data set [2] and in [5] was 4 h each time. The inhibition result with HCT-116 [3] and in the data set with HCT-116 [7] was “inactive” each time. The IC50 was 0.1 nM on Histone deacetylase 11; 0.5 nM on Histone deacetylase 2; 0.3 nM at Histone deacetylase 1; “Not Active” at Histone deacetylase 7; 0.3 nM at Histone deacetylase 3; “Not Active” on Histone deacetylase 5. The 50% inhibitory concentration (IC50) result on Histone deacetylase 4 was “Not Active”. The Drug metabolism result is given as “metabolite_notdetected” with Serum, “metabolite_notdetected” in data set [8] and “metabolite_detected” in data set [9]. Besides, the inhibition entry with HCT-116 [4] and in the data set on HCT-116 [6] was “Active” each time. The inhibition in [1] was < 20%.

For the origin of these results see ChEMBL document CHEMBL3352121, “Modulation of Activity Profiles for Largazole-Based HDAC Inhibitors through Alteration of Prodrug Properties” (ACS Med Chem Lett, 2014).
